# ChEMBL document CHEMBL4007430, “Synthesis and Cytostatic and Antiviral Profiling of Thieno-Fused 7-Deazapurine Ribonucleosides” (J Med Chem, 2017)
# Key:
# Adenosine kinase [1] = molecular target: T1, Adenosine kinase (Homo sapiens, UniProt P55263); assay: Drug level in human HCT116 cells assessed as ADK-mediated compound formation treated with 4-Methylsulfanyl-8-(beta-D-ribofuranosyl)-8H-thieno[3',2':4,5]-pyrrolo[2,3-d]pyrimidine at 10 umol/L after 3 hrs by UPLC-MS/MS analysis; format: ADME, cell-based
# HepG2 = assay: Cytotoxicity against human HepG2 cells assessed as reduction in cell viability after 72 hrs by XTT assay; format: functional, cell-based; settings: HepG2, 72 h
# In short: (§1)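 Cells were incubated with compound for 3 days. Viability was then measured with the XTT tetrazolium assay.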
# Adenosine kinase [2] = molecular target: T1, Adenosine kinase; assay: Drug level in human BJ cells assessed as ADK-mediated compound formation treated with 4-Methylsulfanyl-8-(beta-D-ribofuranosyl)-8H-thieno[3',2':4,5]-pyrrolo[2,3-d]pyrimidine at 1 umol/L after 1 hr by UPLC-MS/MS analysis; format: ADME, cell-based
# [3] = Cytotoxicity against human K562-TAX cells assessed as cell growth inhibition after 72 hrs by MTS assay; format: functional, cell-based
# In short: (§2)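 Cells were exposed to compound for 3 days, then stained with MTS as a quantitative metabolic read-out. IC50 is the concentration that inhibits cell growth by 50%.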
# HeLa S3 = assay: Cytotoxicity against human HeLaS3 cells assessed as reduction in cell viability after 72 hrs by XTT assay; format: functional, cell-based; settings: HeLa S3, 72 h; in short: as §1
# Adenosine kinase [4] = molecular target: T1, Adenosine kinase; assay: Drug level in human HCT116 cells assessed as ADK-mediated compound formation treated with 4-Methylsulfanyl-8-(beta-D-ribofuranosyl)-8H-thieno[3',2':4,5]-pyrrolo[2,3-d]pyrimidine at 10 umol/L after 1 hr by UPLC-MS/MS analysis; format: ADME, cell-based
# Adenosine kinase [5] = molecular target: T1, Adenosine kinase; assay: Drug level in human BJ cells assessed as ADK-mediated compound formation treated with 4-Methylsulfanyl-8-(beta-D-ribofuranosyl)-8H-thieno[3',2':4,5]-pyrrolo[2,3-d]pyrimidine at 10 umol/L after 1 hr by UPLC-MS/MS analysis; format: ADME, cell-based
# [6] = Cytotoxicity against mrp-1/mdr-1 overexpressing human CEM-DNR-bulk cells assessed as cell growth inhibition after 72 hrs by MTS assay; format: functional, cell-based
# In short: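 Cells were exposed to compound for 3 days, then stained with MTS as a quantitative metabolic read-out.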
# Adenosine kinase [7] = molecular target: T1, Adenosine kinase; assay: Drug metabolism in human BJ cells assessed as ADK-mediated 4-Methylsulfanyl-8-(beta-D-ribofuranosyl)-8H-thieno[3,2:4,5]-pyrrolo[2,3-d]pyrimidine-5-O-monophosphate Sodium Salt formation per 5 x10^5 cells at 10 umol/L after 1 hr by UPLC-MS/MS analysis; format: ADME, cell-based; settings: 10 µM
# Adenosine kinase [8] = molecular target: T1, Adenosine kinase; assay: Drug metabolism in human BJ cells assessed as ADK-mediated 4-Methylsulfanyl-8-(beta-D-ribofuranosyl)-8H-thieno[3,2:4,5]-pyrrolo[2,3-d]pyrimidine-5-O-monophosphate Sodium Salt formation per 5 x10^5 cells at 10 umol/L after 3 hrs by UPLC-MS/MS analysis; format: ADME, cell-based; settings: 10 µM
# MRC5 = assay: Cytotoxicity against human MRC5 cells assessed as cell growth inhibition after 72 hrs by MTS assay; format: cell-based; settings: MRC5, 72 h; in short: as §2
# Adenosine kinase [9] = molecular target: T1, Adenosine kinase; assay: Drug metabolism in human BJ cells assessed as ADK-mediated 4-Methylsulfanyl-8-(beta-D-ribofuranosyl)-8H-thieno[3,2:4,5]-pyrrolo[2,3-d]pyrimidine-5-O-monophosphate Sodium Salt formation per 5 x10^5 cells at 1 umol/L after 3 hrs by UPLC-MS/MS analysis; format: ADME, cell-based; settings: 1 µM
# Adenosine kinase [10] = molecular target: T1, Adenosine kinase; assay: Drug level in human BJ cells assessed as ADK-mediated compound formation treated with 4-Methylsulfanyl-8-(beta-D-ribofuranosyl)-8H-thieno[3',2':4,5]-pyrrolo[2,3-d]pyrimidine at 10 umol/L after 3 hrs by UPLC-MS/MS analysis; format: ADME, cell-based
# Adenosine kinase [11] = molecular target: T1, Adenosine kinase; assay: Drug metabolism in human HCT116 cells assessed as ADK-mediated 4-Methylsulfanyl-8-(beta-D-ribofuranosyl)-8H-thieno[3,2:4,5]-pyrrolo[2,3-d]pyrimidine-5-O-monophosphate Sodium Salt formation per 5 x10^5 cells at 10 umol/L after 3 hrs by UPLC-MS/MS analysis; format: ADME, cell-based; settings: 10 µM
# Adenosine kinase [12] = molecular target: T1, Adenosine kinase; assay: Drug level in human BJ cells assessed as ADK-mediated compound formation treated with 4-Methylsulfanyl-8-(beta-D-ribofuranosyl)-8H-thieno[3',2':4,5]-pyrrolo[2,3-d]pyrimidine at 1 umol/L after 3 hrs by UPLC-MS/MS analysis; format: ADME, cell-based
# Adenosine kinase [13] = molecular target: T1, Adenosine kinase; assay: Drug metabolism in human HCT116 cells assessed as ADK-mediated 4-Methylsulfanyl-8-(beta-D-ribofuranosyl)-8H-thieno[3,2:4,5]-pyrrolo[2,3-d]pyrimidine-5-O-monophosphate Sodium Salt formation per 5 x10^5 cells at 10 umol/L after 1 hr by UPLC-MS/MS analysis; format: ADME, cell-based; settings: 10 µM
# Adenosine kinase [14] = molecular target: T1, Adenosine kinase; assay: Drug level in human HCT116 cells assessed as ADK-mediated compound formation treated with 4-Methylsulfanyl-8-(beta-D-ribofuranosyl)-8H-thieno[3',2':4,5]-pyrrolo[2,3-d]pyrimidine at 1 umol/L after 1 hr by UPLC-MS/MS analysis; format: ADME, cell-based
# BJ = assay: Cytotoxicity against human BJ cells assessed as cell growth inhibition after 72 hrs by MTS assay; format: cell-based; in short: as §2
# Adenosine kinase [15] = molecular target: T1, Adenosine kinase; assay: Drug metabolism in human HCT116 cells assessed as ADK-mediated 4-Methylsulfanyl-8-(beta-D-ribofuranosyl)-8H-thieno[3,2:4,5]-pyrrolo[2,3-d]pyrimidine-5-O-monophosphate Sodium Salt formation per 5 x10^5 cells at 1 umol/L after 1 hr by UPLC-MS/MS analysis; format: ADME, cell-based; settings: 1 µM
# K562 = assay: Cytotoxicity against human K562 cells assessed as cell growth inhibition after 72 hrs by MTS assay; format: functional, cell-based; settings: K562, 72 h; in short: as §2
# HCT-116 [16] = assay: Cytotoxicity against p53 deficient human HCT116 cells assessed as cell growth inhibition after 72 hrs by MTS assay; format: functional, cell-based; settings: HCT-116, 72 h; in short: as §2
# Adenosine kinase [17] = molecular target: T1, Adenosine kinase; assay: Drug level assessed as human ADK-mediated compound formation treated with 4-Methylsulfanyl-8-(beta-D-ribofuranosyl)-8H-thieno[3',2':4,5]-pyrrolo[2,3-d]pyrimidine at 50 uM after 30 mins by HPLC analysis; format: ADME; settings: 0.5 h
# A549 = assay: Cytotoxicity against human A549 cells assessed as cell growth inhibition after 72 hrs by MTS assay; format: functional, cell-based; settings: A549, 72 h; in short: as §2
# HCT-116 [18] = assay: Cytotoxicity against human HCT116 cells assessed as cell growth inhibition after 72 hrs by MTS assay; format: functional, cell-based; settings: HCT-116, 72 h; in short: as §2
# Adenosine kinase [19] = molecular target: T1, Adenosine kinase; assay: Drug level in human HCT116 cells assessed as ADK-mediated compound formation treated with 4-Methylsulfanyl-8-(beta-D-ribofuranosyl)-8H-thieno[3',2':4,5]-pyrrolo[2,3-d]pyrimidine at 1 umol/L after 3 hrs by UPLC-MS/MS analysis; format: ADME, cell-based
# Adenosine kinase [20] = molecular target: T1, Adenosine kinase; assay: Drug metabolism in human HCT116 cells assessed as ADK-mediated 4-Methylsulfanyl-8-(beta-D-ribofuranosyl)-8H-thieno[3,2:4,5]-pyrrolo[2,3-d]pyrimidine-5-O-monophosphate Sodium Salt formation per 5 x10^5 cells at 1 umol/L after 3 hrs by UPLC-MS/MS analysis; format: ADME, cell-based; settings: 1 µM
# Adenosine kinase [21] = molecular target: T1, Adenosine kinase; assay: Drug metabolism in human BJ cells assessed as ADK-mediated 4-Methylsulfanyl-8-(beta-D-ribofuranosyl)-8H-thieno[3,2:4,5]-pyrrolo[2,3-d]pyrimidine-5-O-monophosphate Sodium Salt formation per 5 x10^5 cells at 1 umol/L after 1 hr by UPLC-MS/MS analysis; format: ADME, cell-based; settings: 1 µM
# HL-60 = assay: Cytotoxicity against human HL60 cells assessed as reduction in cell viability after 72 hrs by XTT assay; format: functional, cell-based; settings: HL-60, 72 h; in short: as §1
# U2OS = assay: Cytotoxicity against human U2OS cells assessed as cell growth inhibition after 72 hrs by MTS assay; format: functional, cell-based
# CCRF-CEM = assay: Cytotoxicity against human CCRF-CEM cells assessed as cell growth inhibition after 72 hrs by MTS assay
# T1 sequence (P55263 whole entry): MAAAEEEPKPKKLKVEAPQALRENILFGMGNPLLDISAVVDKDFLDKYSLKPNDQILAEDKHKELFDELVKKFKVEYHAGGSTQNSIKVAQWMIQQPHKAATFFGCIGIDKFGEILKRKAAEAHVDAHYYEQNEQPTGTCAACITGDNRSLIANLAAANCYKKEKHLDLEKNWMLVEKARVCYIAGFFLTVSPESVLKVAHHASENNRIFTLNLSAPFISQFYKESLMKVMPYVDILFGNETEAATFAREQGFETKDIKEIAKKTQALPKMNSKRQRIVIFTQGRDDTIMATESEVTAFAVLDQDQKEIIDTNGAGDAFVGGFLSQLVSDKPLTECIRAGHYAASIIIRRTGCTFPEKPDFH
compound,measurement,setting,value
CSc1ncnc2c1c1ccsc1n2[C@@H]1O[C@H](COP(=O)([O-])O)[C@@H](O)[C@H]1O.[Na+],Drug metabolism,Adenosine kinase [1],Metabolite_Detected
same,IC50,HepG2,770 nM
same,Drug metabolism,Adenosine kinase [2],Metabolite_Detected
same,IC50,[3],> 50 µM
same,IC50,HeLa S3,2190 nM
same,Drug metabolism,Adenosine kinase [4],Metabolite_Detected
same,Drug metabolism,Adenosine kinase [5],Metabolite_Detected
same,IC50,[6],> 50 µM
same,Drug metabolism,Adenosine kinase [7],6694.3 pmol
same,Drug metabolism,Adenosine kinase [8],6862.8 pmol
same,IC50,MRC5,> 50 µM
same,Drug metabolism,Adenosine kinase [9],4933.3 pmol
same,Drug metabolism,Adenosine kinase [10],Metabolite_Detected
same,Drug metabolism,Adenosine kinase [11],144.3 pmol
same,Drug metabolism,Adenosine kinase [12],Metabolite_Detected
same,Drug metabolism,Adenosine kinase [13],98.5 pmol
same,Drug metabolism,Adenosine kinase [14],Metabolite_Detected
same,IC50,BJ,730 nM
same,Drug metabolism,Adenosine kinase [15],76.2 pmol
same,IC50,K562,1320 nM
same,IC50,HCT-116 [16],260 nM
same,Drug metabolism,Adenosine kinase [17],Metabolite_Detected
same,IC50,A549,> 50 µM
same,IC50,HCT-116 [18],250 nM
same,Drug metabolism,Adenosine kinase [19],Metabolite_Detected
same,Drug metabolism,Adenosine kinase [20],75.6 pmol
same,Drug metabolism,Adenosine kinase [21],13.8 pmol
same,IC50,HL-60,770 nM
same,IC50,U2OS,2590 nM
same,IC50,CCRF-CEM,190 nM
